Reference: ChEMBL document CHEMBL4145525, “Machine learning prioritizes synthesis of primaquine ureidoamides with high antimalarial activity and attenuated cytotoxicity” (Eur J Med Chem, 2018)

Key:
[1] = tested on: Plasmodium falciparum; assay: Antiplasmodial activity against erythrocytic stage of Plasmodium falciparum NF54 assessed as reduction in [3H]hypoxanthine incorporation after 48 hrs by liquid scintillation counting method; type: functional, organism-based
Procedure, shortened: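 Asexual blood-stage NF54 grown in hypoxanthine-free RPMI 1640 with HEPES, NaHCO3, neomycin and Albumax, using washed human A+ erythrocytes at 2.5% hematocrit and 0.3% parasitemia. Compounds were made as 10 mg/ml DMSO stocks and run as eleven 3-fold dilutions, 100 to 0.002 µg/ml. Incubation at 37 °C in 4% CO2, 3% O2, 93% N2. After 48 h, 0.5 µCi 3H-hypoxanthine was added for a further 24 h, then harvested and scintillation counted. IC50 by linear interpolation of sigmoidal curves; averages of 2–3 independent experiments.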

[2] = tested on: L6; assay: Cytotoxicity against rat L6 cells assessed as reduction in cell viability after 70 hrs by Alamar blue assay; type: cell-based; conditions: L6, 70 h
Procedure, shortened: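 L6 rat skeletal myoblasts were plated at 4000 cells/well in RPMI 1640 with L-glutamine and 10% FBS. Eleven 3-fold drug dilutions, 100 to 0.002 µg/ml. After 70 h, Alamar Blue was added for 2 h and fluorescence read (ex 536 nm, em 588 nm). IC50 by linear interpolation from sigmoid dose-inhibition curves.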

[3] = Selectivity index, ratio of IC50 for rat L6 cells to IC50 for erythrocytic stage of Plasmodium falciparum NF54; type: toxicity; conditions: read-out: Ratio IC50
Procedure, shortened: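 Ratio of the L6 cytotoxicity IC50 to the IC50 against P. falciparum NF54.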

SMILES	IC50 [1]	IC50 [2]	selectivity ratio [3]
COc1cc(NC(C)CCCNC(=O)Nc2ccc(Cl)c(C(F)(F)F)c2)c2ncccc2c1 (stereo not given)	17.1 µM	–	–
COc1cc(NC(C)CCCNC(=O)NNC(=O)NCc2ccccc2)c2ncccc2c1 (stereo not given)	> 111 µM	–	–
COc1cc(NC(C)CCCNC(=O)NNC(=O)/C=C/c2cccc(C(F)(F)F)c2)c2ncccc2c1 (stereo not given)	> 19.4 µM	10.6 µM	< 0.5
COc1cc(NC(C)CCCNC(=O)NNC(=O)/C=C/c2ccccc2F)c2ncccc2c1 (stereo not given)	> 21.4 µM	25.1 µM	< 1.2
COc1cc(NC(C)CCCNC(=O)/C=C/c2ccc3c(c2)OCO3)c2ncccc2c1 (stereo not given)	22.1 µM	29 µM	1.3
COc1cc(NC(C)CCCNC(=O)NNC(=O)NC2CCCCC2)c2ncccc2c1 (stereo not given)	46.3 µM	–	–
COc1cc(NC(C)CCCNC(=O)NNC(=O)Nc2ccc(Cl)c(C(F)(F)F)c2)c2ncccc2c1 (stereo not given)	15.2 µM	–	–
COc1cc(NC(C)CCCNC(=O)NNC(=O)NC(CO)(CO)CO)c2ncccc2c1 (stereo not given)	66.7 µM	–	–
COc1cc(NC(C)CCCNC(=O)NC2CCCCC2)c2ncccc2c1 (stereo not given)	42.1 µM	–	–
COc1cc(NC(C)CCCNC(=O)NCCNC(c2ccccc2)(c2ccccc2)c2ccccc2)c2ncccc2c1 (stereo not given)	1.5 µM	> 171 µM	> 114
COc1cc(NC(C)CCCNC(=O)NNC(=O)N(CCO)CCO)c2ncccc2c1 (stereo not given)	41.4 µM	178 µM	4.3
COc1cc(NC(C)CCCNC(=O)/C=C/c2ccc(C(F)(F)F)cc2)c2ncccc2c1 (stereo not given)	12.9 µM	160 µM	12.4
COc1cc(NC(C)CCCNC(=O)NNC(=O)N(C)C(c2ccccc2)c2ccccc2)c2ncccc2c1 (stereo not given)	10 µM	10.4 µM	1
COc1cc(NC(C)CCCNC(=O)NCc2ccncc2)c2ncccc2c1 (stereo not given)	47.3 µM	–	–
COc1cc(NC(C)CCCNC(=O)/C=C/c2cccc(C(F)(F)F)c2)c2ncccc2c1 (stereo not given)	15.6 µM	16.2 µM	1
COc1ccc(/C=C/C(=O)NNC(=O)NCCCC(C)Nc2cc(OC)cc3cccnc23)cc1 (stereo not given)	22.2 µM	3.6 µM	0.2

SMILES	IC50 [1]	IC50 [2]	selectivity ratio [3]
COc1cc(NC(C)CCCNC(=O)NNC(=O)NC2CCCC2)c2ncccc2c1 (stereo not given)	75.4 µM	–	–
COc1cc(NC(C)CCCNC(=O)/C=C/c2ccc(Cl)cc2)c2ncccc2c1 (stereo not given)	13.7 µM	16.8 µM	1.2
COc1cc(NC(C)CCCNC(=O)NNC(=O)Nc2ccc(C(F)(F)F)cc2)c2ncccc2c1 (stereo not given)	10.3 µM	14.9 µM	1.4
COc1cc(NC(C)CCCNC(=O)NNC(=O)NCCCC(C)Nc2cc(OC)cc3cccnc23)c2ncccc2c1 (stereo not given)	3.7 µM	76.6 µM	20.7
COc1cc(NC(C)CCCNC(=O)NNC(=O)/C=C/c2cc(C(F)(F)F)cc(C(F)(F)F)c2)c2ncccc2c1 (stereo not given)	> 17.1 µM	> 170 µM	–
COc1ccc(/C=C/C(=O)NCCCC(C)Nc2cc(OC)cc3cccnc23)cc1 (stereo not given)	12.4 µM	> 240 µM	> 19.4
COc1cc(NC(C)CCCNC(=O)NC2CCCC2)c2ncccc2c1 (stereo not given)	65.9 µM	–	–
COc1cc(NC(C)CCCNC(=O)NNC(=O)NC(c2ccccc2)c2ccccc2)c2ncccc2c1 (stereo not given)	10.3 µM	–	–
COc1cc(NC(C)CCCNC(=O)N(C2CCCCC2)C2CCCCC2)c2ncccc2c1 (stereo not given)	8.1 µM	–	–
COc1cc(NC(C)CCCNC(=O)NNC(=O)NOCc2ccccc2)c2ncccc2c1 (stereo not given)	20.8 µM	–	–
COc1cc(NC(C)CCCNC(=O)/C(C)=C/c2ccccc2)c2ncccc2c1 (stereo not given)	> 24.8 µM	> 250 µM	–
COc1cc(NC(C)CCCNC(=O)NCCO)c2ncccc2c1 (stereo not given)	27.4 µM	–	–
COc1cc(NC(C)CCCNC(=O)NNC(=O)NCCCO)c2ncccc2c1 (stereo not given)	58.8 µM	–	–
COc1cc(NC(C)CCCNC(=O)NNC(=O)NCCc2ccccc2)c2ncccc2c1 (stereo not given)	27.1 µM	–	–
COc1cc(NC(C)CCCNC(=O)NNC(=O)NCCCCCO)c2ncccc2c1 (stereo not given)	43.7 µM	–	–
COc1cc(NC(C)CCCNC(=O)NCCCO)c2ncccc2c1 (stereo not given)	52.4 µM	–	–
